Measurements: article PMC10874764 (Chinese Herbal Medicines, 2023)
Read-outs that look alike come from different tables or passages of the source.

Experiments:
[1] = Pharmacokinetics of five components in control; type: in vivo, SD rats; conditions: for AUC / AUC(0-t) / Cmax / MRT last / half-life / Tmax: male, SD, rat, plasma, po, 1.5 mL/200 g, n = 6; for AUC: AUC(0−i); for MRT last: MRT0−t
Procedure, shortened: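 Male SD rats (8-week-old, 200–220 g), four groups (n = 6). Acute liver injury induced by intraperitoneal 50% CCl4 in olive oil at 3 mL/kg; controls received olive oil; fasted with water. After 12 h, single intragastric decoction at 1.5 mL/200 g. Tail-vein blood taken at 0–12 h into heparin. HPLC-MS/MS with internal standard; compartment-model fit for AUC, Cmax, Tmax, T1/2 and MRT.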

[2] = type: in vivo, SD rats; conditions: male, SD, rat, plasma, po, 1.5 mL/200 g
[3] = Stability of each chemical component in rat plasma; type: in vitro ADME
Procedure, shortened: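 Blank rat plasma was spiked at 10, 100 and 500 ng/mL and held at room temperature for 24 h, at 4 °C for 14 d, or frozen at −20 °C for 15 d. Six samples per level were assayed by HPLC-MS/MS against 1,8-dihydroxyanthraquinone internal standard. Calibration ran 5–1 000 ng/mL, with analyte/IS ratio fitted by 1/x-weighted least squares.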

[4] = RhRR of control group, single oral 1.5 mL/200 g RhRR decoction
[5] = RhRR-EuS of control group, single oral 1.5 mL/200 g RhRR-EuS decoction
[6] = T1/2, RhRR-EuS of control group, single oral 1.5 mL/200 g RhRR-EuS decoction
[7] = 10 ng/mL, room temperature for 24 h
[8] = 100 ng/mL, room temperature for 24 h
[9] = 100 ng/mL, −20 °C free for 15 d
[10] = 500 ng/mL, room temperature for 24 h
[11] = 500 ng/mL, −20 °C free for 15 d

Compound	AUC [1, 4]	AUC [1, 5]	AUC(0-t) [1, 4]	AUC(0-t) [1, 5]	Cmax [1, 4]	Cmax [1, 5]	MRT last [1, 4]	MRT last [1, 5]	half-life [1, 6]	Tmax [2]	Stability S [3, 7]	Stability S ([3]; 10 ng/mL, −4 °C for 14 d)	Stability S ([3]; 10 ng/mL, −20 °C free for 15 d)	Stability S [3, 8]	Stability S ([3]; 100 ng/mL, −4 °C for 14 d)	Stability S [3, 9]	Stability S [3, 10]	Stability S ([3]; 500 ng/mL, −4 °C for 14 d)	Stability S [3, 11]	Tmax [1, 4]	also measured
COc1cc(O)c2c(c1)C(=O)c1cc(C)cc(O)c1C2=O [Ph, Physcion]	414 ng·h/mL	243 ng·h/mL	136 ng·h/mL	136 ng·h/mL	54.4 ng/mL	58.6 ng/mL	37.3 h	14.7 h	10.9 h	0.25 h	103%	99.50%	105%	105%	102%	100.6%	90.50%	96.70%	95.3%		Tmax [1, 5]: 0.25 h
O=C1c2cccc(O)c2C(=O)c2c(O)cc(CO)cc21 [Ae, Aloe emodin]	738 ng·h/mL	489 ng·h/mL	474 ng·h/mL	443 ng·h/mL	101 ng/mL	124 ng/mL	11.9 h	5.78 h	3.04 h	2 h	99.60%	107%	88.6%	88.50%	112%	84.3%	98.50%	98.30%	85.6%	2 h	Tmax [1, 5]: 0.5 h
Cc1cc(O)c2c(c1)C(=O)c1cccc(O)c1C2=O [Ch, Chrysophanol]	712 ng·h/mL	763 ng·h/mL	662 ng·h/mL	739 ng·h/mL	164 ng/mL	170 ng/mL	5.33 h	5.64 h	1.31 h	0.5 h	114%	99.70%	105.40%	105%	103%	102.30%	90.40%	96.30%	99.50%	1 h	half-life ([1]; T1/2, RhRR of control group, single oral 1.5 mL/200 g RhRR decoction): 3.64 h

More lines, main results first:

AUC [1, 4]	AUC [1, 5]	AUC(0-t) [1, 4]	AUC(0-t) [1, 5]	Cmax [1, 4]	Cmax [1, 5]	MRT last [1, 4]	MRT last [1, 5]	half-life [1, 6]	Tmax [2]	Stability S [3, 7]	Stability S ([3]; 10 ng/mL, −4 °C for 14 d)	Stability S ([3]; 10 ng/mL, −20 °C free for 15 d)	Stability S [3, 8]	Stability S ([3]; 100 ng/mL, −4 °C for 14 d)	Stability S [3, 9]	Stability S [3, 10]	Stability S ([3]; 500 ng/mL, −4 °C for 14 d)	Stability S [3, 11]	Tmax [1, 4]	Compound	also measured
1670 ng·h/mL	1720 ng·h/mL	1440 ng·h/mL	1600 ng·h/mL	434 ng/mL	455 ng/mL	6.31 h	5.44 h	1.84 h	8 h	106.20%	95.90%	109.40%	112.30%	94.60%	95.30%	89.40%	85.40%	100.40%		O=C(O)c1cc(O)c2c(c1)C(=O)c1cccc(O)c1C2=O [Rh, Rhein]	Bioavailability among the five components ([1]; all groups (control and model rats, oral RhRR or RhRR-EuS decoction)): highest
94.1 ng·h/mL	154 ng·h/mL	67.7 ng·h/mL	68.3 ng·h/mL	11.2 ng/mL	16.4 ng/mL	9.3 h	18.3 h	11.4 h		104.60%	105%	98.50%	110.40%	108%	108.40%	99.60%	89.90%	106%	0.5 h	Cc1cc(O)c2c(c1)C(=O)c1cc(O)cc(O)c1C2=O [Em, Emodin]	
